Results on two compounds are retold here after ChEMBL document CHEMBL2034880, “Synthesis and biological evaluation of pyrimidine-based dual inhibitors of human epidermal growth factor receptor 1 (HER-1) and HER-2 tyrosine kinases” (J Med Chem, 2012).

A short description of data set [1]: Cytotoxicity against human MDA-MB-175 cells expressing Src, Ret and low HER-2 after 72 hrs by SRB assay. It counts as functional, cell-based. In outline: (§1)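 Culture conditions: MDA-MB-361 and MDA-MB-453 grown in L-15 without CO2. NCI-N87, NCI-H1781 and NCI-H1975 grown in RPMI with 1 mM sodium pyruvate under 5% CO2. JIMT-1 grown in DMEM (4.5 g/L glucose) under 5% CO2. MDA-MB-175 grown in L-15 without CO2. All media contained 10% FBS and 1% penicillin-streptomycin, 37 °C. Growth inhibition/GI50 read-out was run per a cited earlier protocol.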

A further data set has as its system MDA-MB-361. The data set is described as follows: Cytotoxicity against ER activated human MDA-MB-361 cells expressing Her-2, Src and PIK3CA mutant after 72 hrs by SRB assay. It counts as functional, cell-based. The settings on record: MDA-MB-361, 72 h. The essentials: as §1
For orientation: In SRB staining, fixed cells bind dye roughly in proportion to their protein.

The test system of the next data set is MDA-MB-453. The data set is described as follows: Cytotoxicity against PTEN-deficient human MDA-MB-453 cells expressing HER-2, and PIK3CA mutant after 72 hrs by SRB assay. It counts as functional, cell-based. As to conditions: MDA-MB-453, 72 h. The essentials: as §1
Data set [2] is described as follows: Cytotoxicity against human JIMT1 cells expressing low HER-2 after 72 hrs by SRB assay. The settings on record: JIMT-1, 72 h. It counts as functional, cell-based. In outline:
as §1

The next data set relates to NCI-N87. The data set can be described thus: Cytotoxicity against human NCI-N87 cells expressing HER-2 after 72 hrs by SRB assay. It counts as functional, cell-based. The settings on record: NCI-N87, 72 h. In outline:
as §1

Data set [3] in a line: Cytotoxicity against human NCI-H1781 cells expressing HER-2 G776insV_G/C after 72 hrs by SRB assay. It counts as functional, cell-based. The settings on record: NCI-H1781, 72 h. In outline:
as §1

Another data set deals with NCI-H1975. The data set can be described thus: Cytotoxicity against human NCI-H1975 cells expressing EGFR L858R/T790M mutant after 72 hrs by SRB assay. As to conditions: NCI-H1975, 72 h. It counts as functional, cell-based. The essentials:
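NCI-N87, NCI-H1781 and NCI-H1975 grown in RPMI with 1 mM sodium pyruvate under 5% CO2. JIMT-1 grown in DMEM (4.5 g/L glucose) under 5% CO2. All media contained 10% FBS and 1% penicillin-streptomycin, 37 °C. Growth inhibition/GI50 read-out was run per a cited earlier protocol.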

Data set [4] in a line: Half life in human liver microsomes at 5 uM. The settings on record: liver microsomes. (In general: Liver microsomes are a subcellular fraction often used to study metabolism.)
Data set [5] is described as follows: Half life in rat liver microsomes at 5 uM. The settings on record: liver microsomes.
The nature of data set [6]: Half life in dog liver microsomes at 5 uM. As to conditions: liver microsomes.
The test system of the next data set is SK-BR-3. The data set is described as follows: Cytotoxicity against human SKBR3 cells overexpressing HER-2 gene after 72 hrs by SRB assay. It counts as functional, cell-based. The settings on record: SK-BR-3, 72 h. The essentials: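 A431 and SK-Br3 cells grown in DMEM (4.5 g/L glucose, 1.5 g/L sodium bicarbonate) with 10% FBS at 37 °C, humidified 5% CO2. Proliferation/growth inhibition IC50 values are means of three independent experiments, each run in duplicate.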

Data set [7] is described as follows: Half life in mouse liver microsomes at 5 uM. The settings on record: liver microsomes.
Data set [8] deals with Receptor tyrosine-protein kinase erbB-2 (Homo sapiens, UniProt P04626). The data set can be described thus: Inhibition of HER2 preincubated for 10 mins followed by incubation for 30 mins by fluorescence polarization assay. (Polarisation of emitted light reports the rotation of a fluorescent probe.)
Data set [9] deals with Receptor tyrosine-protein kinase erbB-4 (Homo sapiens, UniProt Q15303). The data set can be described thus: Inhibition of HER4 preincubated for 10 mins followed by incubation for 30 mins by fluorescence polarization assay.
Data set [10] concerns the target Tyrosine-protein kinase ABL1 (Homo sapiens, UniProt P00519). The data set can be described thus: Inhibition of Abl.
Data set [11] concerns the target 5'-AMP-activated protein kinase catalytic subunit alpha-1 (Homo sapiens, UniProt Q13131). The data set is described as follows: Inhibition of AMPKalpha1.
Another data set has as its target Aurora kinase A (Homo sapiens, UniProt O14965). The data set is described as follows: Inhibition of Aurora A.
Data set [12] deals with Cyclin-dependent kinase 1/cyclin B1 (Homo sapiens, UniProt P06493). The data set is described as follows: Inhibition of CDK1/cyclin B. It counts as protein-complex assay.
Data set [13] concerns the target Mast/stem cell growth factor receptor Kit (Homo sapiens, UniProt P10721). The data set is described as follows: Inhibition of cKIT.
The next data set addresses Focal adhesion kinase 1 (Homo sapiens, UniProt Q05397). The data set can be described thus: Inhibition of FAK.
Data set [14] concerns the target Fibroblast growth factor receptor 1 (Homo sapiens, UniProt P11362). The data set can be described thus: Inhibition of FGFR1.
For data set [15], the target named is Vascular endothelial growth factor receptor 1 (Homo sapiens, UniProt P17948). The data set is described as follows: Inhibition of Flt1.
Data set [16] concerns the target Receptor-type tyrosine-protein kinase FLT3 (Homo sapiens, UniProt P36888). The data set is described as follows: Inhibition of Flt3.
Data set [17] deals with Insulin-like growth factor 1 receptor (Homo sapiens, UniProt P08069). The data set is described as follows: Inhibition of IGF-1R.
Another data set deals with Insulin receptor (Homo sapiens, UniProt P06213). The data set can be described thus: Inhibition of IR.
The target of data set [18] is Tyrosine-protein kinase JAK2 (Homo sapiens, UniProt O60674). The data set is described as follows: Inhibition of JAK2.
Data set [19] deals with Serine/threonine-protein kinase STK11 (Homo sapiens, UniProt Q15831). The data set can be described thus: Inhibition of LKB1.
Data set [20] concerns the target Dual specificity mitogen-activated protein kinase kinase 1 (Homo sapiens, UniProt Q02750). The data set is described as follows: Inhibition of MEK1.
The target in data set [21] is Hepatocyte growth factor receptor (Homo sapiens, UniProt P08581). The data set is described as follows: Inhibition of MET.
The target in data set [22] is Platelet-derived growth factor receptor alpha (Homo sapiens, UniProt P16234). The data set can be described thus: Inhibition of PDGFRalpha.
Data set [23] deals with Platelet-derived growth factor receptor beta (Homo sapiens, UniProt P09619). The data set can be described thus: Inhibition of PDGFRbeta.
The target in data set [24] is Tyrosine-protein kinase SYK (Homo sapiens, UniProt P43405). The data set is described as follows: Inhibition of Syk.
Data set [25] has as its target Serine/threonine-protein kinase pim-1 (Homo sapiens, UniProt P11309). The data set can be described thus: Inhibition of PIM1.

Chain of Insulin receptor (P06213 28-758 limits assumed): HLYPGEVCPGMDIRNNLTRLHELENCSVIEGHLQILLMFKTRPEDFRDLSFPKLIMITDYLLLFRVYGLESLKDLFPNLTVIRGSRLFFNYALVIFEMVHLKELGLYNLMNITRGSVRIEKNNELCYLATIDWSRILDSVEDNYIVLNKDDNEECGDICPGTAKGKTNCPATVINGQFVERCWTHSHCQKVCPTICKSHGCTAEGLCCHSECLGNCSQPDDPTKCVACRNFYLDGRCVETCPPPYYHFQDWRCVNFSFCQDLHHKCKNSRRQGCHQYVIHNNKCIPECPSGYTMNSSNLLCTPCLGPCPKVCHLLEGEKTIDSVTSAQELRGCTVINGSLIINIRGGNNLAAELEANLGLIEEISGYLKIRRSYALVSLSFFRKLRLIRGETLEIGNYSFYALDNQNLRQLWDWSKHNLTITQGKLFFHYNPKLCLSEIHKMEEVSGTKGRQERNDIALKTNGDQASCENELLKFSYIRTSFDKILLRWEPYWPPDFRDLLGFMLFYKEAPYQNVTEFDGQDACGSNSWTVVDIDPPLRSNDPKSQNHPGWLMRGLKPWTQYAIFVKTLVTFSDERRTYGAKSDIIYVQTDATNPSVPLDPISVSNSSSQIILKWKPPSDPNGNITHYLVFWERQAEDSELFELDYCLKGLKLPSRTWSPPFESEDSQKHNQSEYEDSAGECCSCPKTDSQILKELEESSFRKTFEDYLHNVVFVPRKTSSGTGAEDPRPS
Chain of Insulin receptor (P06213 763-1382 limits assumed): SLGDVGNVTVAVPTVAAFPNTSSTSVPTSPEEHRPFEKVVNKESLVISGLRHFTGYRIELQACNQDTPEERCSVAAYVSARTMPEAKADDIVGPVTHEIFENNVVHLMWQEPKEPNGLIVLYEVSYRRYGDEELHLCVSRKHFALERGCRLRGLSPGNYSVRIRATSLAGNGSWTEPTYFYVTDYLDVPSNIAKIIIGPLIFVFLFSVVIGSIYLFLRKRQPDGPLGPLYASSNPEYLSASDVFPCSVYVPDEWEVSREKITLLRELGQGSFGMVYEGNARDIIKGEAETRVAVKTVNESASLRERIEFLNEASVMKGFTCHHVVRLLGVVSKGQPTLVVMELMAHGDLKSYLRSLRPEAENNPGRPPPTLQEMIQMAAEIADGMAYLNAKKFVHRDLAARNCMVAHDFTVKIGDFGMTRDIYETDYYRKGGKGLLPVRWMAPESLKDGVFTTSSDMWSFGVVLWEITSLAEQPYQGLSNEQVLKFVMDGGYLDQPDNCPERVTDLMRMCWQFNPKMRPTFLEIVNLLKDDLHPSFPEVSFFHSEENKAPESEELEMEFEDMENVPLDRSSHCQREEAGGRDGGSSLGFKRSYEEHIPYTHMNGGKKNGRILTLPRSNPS
Chain of 5'-AMP-activated protein kinase catalytic subunit alpha-1 (Q13131 whole entry): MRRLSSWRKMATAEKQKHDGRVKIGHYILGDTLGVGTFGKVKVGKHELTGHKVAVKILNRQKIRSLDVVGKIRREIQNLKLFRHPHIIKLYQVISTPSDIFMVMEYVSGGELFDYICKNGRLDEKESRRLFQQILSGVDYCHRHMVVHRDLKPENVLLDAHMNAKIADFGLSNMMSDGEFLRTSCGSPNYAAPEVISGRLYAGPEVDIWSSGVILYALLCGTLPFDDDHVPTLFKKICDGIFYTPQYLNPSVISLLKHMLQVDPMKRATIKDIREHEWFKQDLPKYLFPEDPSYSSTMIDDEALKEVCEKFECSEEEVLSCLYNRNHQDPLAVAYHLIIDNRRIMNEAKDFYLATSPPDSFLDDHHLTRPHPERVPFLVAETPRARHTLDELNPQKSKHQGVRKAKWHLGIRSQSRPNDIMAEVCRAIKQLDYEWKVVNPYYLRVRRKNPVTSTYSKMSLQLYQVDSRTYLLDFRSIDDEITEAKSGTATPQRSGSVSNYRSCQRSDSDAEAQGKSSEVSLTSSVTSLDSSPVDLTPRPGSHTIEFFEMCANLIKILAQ
Chain of Hepatocyte growth factor receptor (P08581 whole entry): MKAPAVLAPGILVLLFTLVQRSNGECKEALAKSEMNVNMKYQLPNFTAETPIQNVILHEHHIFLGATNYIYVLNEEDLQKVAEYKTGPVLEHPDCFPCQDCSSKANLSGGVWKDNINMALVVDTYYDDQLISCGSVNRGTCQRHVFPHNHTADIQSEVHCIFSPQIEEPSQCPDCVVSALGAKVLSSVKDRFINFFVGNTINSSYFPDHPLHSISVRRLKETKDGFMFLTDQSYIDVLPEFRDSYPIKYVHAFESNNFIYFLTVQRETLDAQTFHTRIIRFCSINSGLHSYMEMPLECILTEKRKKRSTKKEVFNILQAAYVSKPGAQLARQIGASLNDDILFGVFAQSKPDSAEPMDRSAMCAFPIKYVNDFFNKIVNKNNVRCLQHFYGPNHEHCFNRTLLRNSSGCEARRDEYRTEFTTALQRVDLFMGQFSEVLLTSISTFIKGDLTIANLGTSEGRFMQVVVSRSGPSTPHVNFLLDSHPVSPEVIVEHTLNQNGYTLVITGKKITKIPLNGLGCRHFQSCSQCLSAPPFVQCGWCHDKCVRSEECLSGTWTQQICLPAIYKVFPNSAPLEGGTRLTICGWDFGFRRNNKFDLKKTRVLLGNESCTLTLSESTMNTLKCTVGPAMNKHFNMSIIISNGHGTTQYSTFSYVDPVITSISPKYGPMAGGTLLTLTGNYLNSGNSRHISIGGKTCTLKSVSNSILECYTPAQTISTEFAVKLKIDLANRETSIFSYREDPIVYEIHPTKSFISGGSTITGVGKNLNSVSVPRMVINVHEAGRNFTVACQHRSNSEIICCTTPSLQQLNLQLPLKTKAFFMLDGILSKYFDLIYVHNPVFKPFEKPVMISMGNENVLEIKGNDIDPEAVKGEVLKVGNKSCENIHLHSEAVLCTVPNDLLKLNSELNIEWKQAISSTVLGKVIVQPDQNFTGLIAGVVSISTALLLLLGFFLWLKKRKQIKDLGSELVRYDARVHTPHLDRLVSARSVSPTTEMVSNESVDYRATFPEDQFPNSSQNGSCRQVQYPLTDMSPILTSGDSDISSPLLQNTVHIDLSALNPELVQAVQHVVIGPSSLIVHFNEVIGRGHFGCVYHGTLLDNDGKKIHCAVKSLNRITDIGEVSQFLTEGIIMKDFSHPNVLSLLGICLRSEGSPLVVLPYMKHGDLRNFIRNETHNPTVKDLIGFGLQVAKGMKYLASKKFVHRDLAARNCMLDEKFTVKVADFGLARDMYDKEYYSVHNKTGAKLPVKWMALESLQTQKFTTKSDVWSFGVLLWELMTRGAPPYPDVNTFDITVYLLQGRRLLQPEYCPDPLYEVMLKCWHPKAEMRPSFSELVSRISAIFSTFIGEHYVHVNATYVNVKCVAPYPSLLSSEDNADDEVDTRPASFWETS
Chain of Aurora kinase A (O14965 whole entry): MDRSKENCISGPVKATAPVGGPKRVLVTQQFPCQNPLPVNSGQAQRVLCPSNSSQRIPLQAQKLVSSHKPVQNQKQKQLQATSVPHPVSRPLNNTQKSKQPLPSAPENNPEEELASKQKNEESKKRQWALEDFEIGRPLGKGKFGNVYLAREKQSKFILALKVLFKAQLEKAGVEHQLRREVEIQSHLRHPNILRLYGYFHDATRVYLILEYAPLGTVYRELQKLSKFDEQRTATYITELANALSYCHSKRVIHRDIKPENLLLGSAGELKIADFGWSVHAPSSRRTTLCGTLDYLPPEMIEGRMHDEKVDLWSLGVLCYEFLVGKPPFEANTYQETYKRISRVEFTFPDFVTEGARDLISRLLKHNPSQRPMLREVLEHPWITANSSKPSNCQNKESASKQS
Chain of Tyrosine-protein kinase JAK2 (O60674 whole entry): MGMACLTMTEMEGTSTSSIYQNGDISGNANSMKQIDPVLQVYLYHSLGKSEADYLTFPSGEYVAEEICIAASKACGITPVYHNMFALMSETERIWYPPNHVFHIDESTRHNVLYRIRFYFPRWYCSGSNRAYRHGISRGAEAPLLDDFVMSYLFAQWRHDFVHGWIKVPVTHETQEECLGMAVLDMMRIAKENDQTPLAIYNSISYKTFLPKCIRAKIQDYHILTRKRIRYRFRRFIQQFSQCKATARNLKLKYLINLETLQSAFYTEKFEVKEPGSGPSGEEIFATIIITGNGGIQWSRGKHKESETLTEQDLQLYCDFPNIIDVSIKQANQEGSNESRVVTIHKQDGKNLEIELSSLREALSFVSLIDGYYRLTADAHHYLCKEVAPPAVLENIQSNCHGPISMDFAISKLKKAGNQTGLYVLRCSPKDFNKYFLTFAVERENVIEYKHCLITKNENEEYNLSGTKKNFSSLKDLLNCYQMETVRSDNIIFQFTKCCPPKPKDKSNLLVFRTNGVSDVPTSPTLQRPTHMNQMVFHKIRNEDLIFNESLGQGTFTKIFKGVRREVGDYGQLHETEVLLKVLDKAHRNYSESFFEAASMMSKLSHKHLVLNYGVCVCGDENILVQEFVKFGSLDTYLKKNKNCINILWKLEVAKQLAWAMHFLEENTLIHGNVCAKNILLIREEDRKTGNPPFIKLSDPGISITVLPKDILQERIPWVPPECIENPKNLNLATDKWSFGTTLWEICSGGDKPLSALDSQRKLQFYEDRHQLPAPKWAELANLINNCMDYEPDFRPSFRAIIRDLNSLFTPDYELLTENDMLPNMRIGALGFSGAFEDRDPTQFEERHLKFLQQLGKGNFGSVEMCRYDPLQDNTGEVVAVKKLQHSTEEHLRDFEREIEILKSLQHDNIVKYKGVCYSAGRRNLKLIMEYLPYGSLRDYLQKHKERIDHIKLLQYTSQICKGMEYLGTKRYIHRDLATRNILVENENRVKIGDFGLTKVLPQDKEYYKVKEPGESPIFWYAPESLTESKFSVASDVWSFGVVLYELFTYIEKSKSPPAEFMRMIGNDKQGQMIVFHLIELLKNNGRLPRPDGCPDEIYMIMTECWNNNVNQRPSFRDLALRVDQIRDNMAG

Broadly, the IC50 is the concentration that gives 50% inhibition. High values mean a need for much substance, low ones inhibition by little substance. On to `CS(=O)(=O)CCNCc1ccc(-c2ccc3ncnc(Nc4ccc(OCc5cccc(F)c5)c(Cl)c4)c3c2)o1` [LAPATINIB], for which the IC50 in data set [1] was 44.4 nM; with MDA-MB-361 it was 1030 nM; in the data set with MDA-MB-453, 555 nM; in data set [2] it was above 10000 nM; in the data set with NCI-N87 it was 36 nM; in [3], 3050 nM. In the data set with NCI-H1975, this compound came in with an IC50 above 1000 nM.

What is called half-life is the time needed for the level to fall by half in the phase considered. For `C=CC(=O)NCc1coc(-c2c(N)ncnc2Nc2ccc(OCc3ccccn3)c(Cl)c2)n1`, the half-life at 5 µM was determined as 25 min in data set [4], 23 min in data set [5], 46 min in data set [6] and 17 min in data set [7]. Further, the IC50 was 0.7 nM in the data set with SK-BR-3; 22.4 nM in [8]; 4 nM in data set [9]; above 3000 nM in data set [10]; above 3000 nM in data set [11]; above 3000 nM at Aurora kinase A. For the same compound, the IC50 (in data set [12]; in [13]; at Focal adhesion kinase 1; in data set [14]; in data set [15]; in [16]) was above 3000 nM each time. The IC50 (in data set [17]; on Insulin receptor; in data set [18]; in data set [19]; in data set [20]; in [21]) was above 3000 nM each time. Besides, the IC50 in [22] is above 3000 nM; in [23], above 3000 nM; in data set [24], above 3000 nM; in [25] it was above 3000 nM; in [1], 1.6 nM; with MDA-MB-361 it was 562 nM. Further, the values for the IC50 (in the data set with MDA-MB-453; in data set [2]; in data set [3]) were 5 nM, 1880 nM and 22 nM, respectively.
